Results taken from ChEMBL document CHEMBL2040734, “Benzothiazoles: search for anticancer agents” (2012).

Tests used:
Type in all cases: functional
[1] = tested on: ACHN; assay: Cytotoxicity against human ACHN cells assessed as cell growth at 0.1 uM after 48 hrs by sulforhodamine B assay; settings: read-out: Activity
Procedure, shortened: (§1)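 NCI-60 five-dose screen. Cells were grown in RPMI 1640 with 5% FBS and 2 mM L-glutamine and preincubated 24 h. Compound (DMSO stock) was tested at 0.01, 0.1, 1, 10 and 100 µM for 48 h at 37 °C. Cells were fixed in situ with cold TCA (final 10%) and stained with 0.4% SRB. A515 was read, and percent growth was calculated against time-zero and control plates.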

[2] = tested on: SK-MEL-5; assay: Cytotoxicity against human SK-MEL-5 cells assessed as cell growth at 100 uM after 48 hrs by sulforhodamine B assay; settings: SK-MEL-5, 48 h, read-out: Activity
[3] = tested on: OVCAR-4; assay: Cytotoxicity against human OVCAR4 cells assessed as cell growth at 0.1 uM after 48 hrs by sulforhodamine B assay; settings: OVCAR-4, 48 h, read-out: Activity
[4] = tested on: T47D; assay: Cytotoxicity against human T47D cells assessed as cell growth at 0.1 uM after 48 hrs by sulforhodamine B assay; settings: read-out: Activity
[5] = tested on: SF-539; assay: Cytotoxicity against human SF539 cells assessed as cell growth at 10 uM after 48 hrs by sulforhodamine B assay; settings: SF-539, 48 h, read-out: Activity
[6] = tested on: ACHN; assay: Growth inhibition of human ACHN cells after 48 hrs by sulforhodamine B assay; settings: for CC50: read-out: LC50 (the source's name)
Procedure, shortened: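 Cells were in RPMI 1640 with 5% FBS and pre-incubated 24 h. Read-out was TCA fixation, SRB staining and absorbance at 515 nm. GI50 was the concentration where [(Ti−Tz)/(C−Tz)]×100 = 50, taken from log concentration vs % growth curves. It is given as ">" the top concentration when not reached.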

[7] = tested on: ACHN; assay: Cytotoxicity against human ACHN cells assessed as cell growth at 10 '-5 M after 48 hrs by sulforhodamine B assay; settings: read-out: Activity
Procedure, shortened: (§2)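 Primary NCI-60 single-dose screen at 10 µM. Cells were grown in RPMI 1640 with 5% FBS and 2 mM L-glutamine and plated 24 h before drug addition. Compound was solubilized in DMSO, then exposed for 48 h at 37 °C under 5% CO2. Cells were TCA-fixed and stained with SRB, and absorbance was read at 515 nm. Growth was expressed relative to time-zero and untreated controls.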

[8] = tested on: RPMI-8226; assay: Growth inhibition of human RPMI8226 cells after 48 hrs by sulforhodamine B assay; settings: RPMI-8226, 48 h; for CC50: read-out: LC50 (the source's name)
Procedure, shortened: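 Leukemia suspension lines were grown in RPMI 1640 with 5% FBS and 2 mM L-glutamine and plated at 5000–40,000 cells/well with 24 h preincubation. They were treated at 0.01, 0.1, 1, 10 and 100 µM (DMSO stock) for 48 h at 37 °C. Settled cells were fixed with 80% TCA (16% final) and stained with 0.4% SRB in 1% acetic acid, then read at 515 nm. GI50 was calculated against time-zero and control wells.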

[9] = Cytotoxicity against human Hs 578T cells assessed as cell growth at 1 uM after 48 hrs by sulforhodamine B assay; settings: read-out: Activity
Procedure, shortened: (§3)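 Five-dose NCI panel run at 0.01, 0.1, 1, 10 and 100 µM. Cells were in RPMI 1640 with 5% FBS and 2 mM L-glutamine, seeded at 5000–40,000 cells/well and pre-incubated 24 h. Drug was diluted from a DMSO stock into medium with 50 µg/ml gentamicin. Exposure was 48 h at 37 °C, 5% CO2. Cells were fixed with cold TCA and stained with 0.4% SRB, read at 515 nm. Percent growth came from time-zero, control and test absorbances.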

[10] = tested on: NCI-H226; assay: Cytotoxicity against human NCI-H226 cells assessed as cell growth at 10 '-5 M after 48 hrs by sulforhodamine B assay; settings: NCI-H226, 48 h, read-out: Activity
[11] = tested on: MCF7; assay: Cytotoxicity against human MCF7 cells assessed as cell growth at 0.1 uM after 48 hrs by sulforhodamine B assay; settings: MCF7, 48 h, read-out: Activity
[12] = tested on: MDA-MB-231; assay: Cytotoxicity against human MDA-MB-231 cells assessed as cell growth at 0.01 uM after 48 hrs by sulforhodamine B assay; settings: MDA-MB-231, 48 h, read-out: Activity
[13] = tested on: COLO 205; assay: Cytotoxicity against human COLO205 cells assessed as cell growth at 10 uM after 48 hrs by sulforhodamine B assay; settings: COLO 205, 48 h, read-out: Activity; procedure, shortened: as §1
[14] = tested on: OVCAR-3; assay: Cytotoxicity against human OVCAR3 cells assessed as cell growth at 10 '-5 M after 48 hrs by sulforhodamine B assay; settings: OVCAR-3, 48 h, read-out: Activity
[15] = tested on: NCI/ADR-RES; assay: Cytotoxicity against human NCI/ADR-RES cells assessed as cell growth at 10 '-5 M after 48 hrs by sulforhodamine B assay; settings: read-out: Activity
[16] = tested on: CAKI-1; assay: Cytotoxicity against human Caki1 cells assessed as cell growth at 10 '-5 M after 48 hrs by sulforhodamine B assay; settings: CAKI-1, 48 h, read-out: Activity; procedure, shortened: as §2
[17] = tested on: KM12; assay: Cytotoxicity against human KM12 cells assessed as cell growth at 0.01 uM after 48 hrs by sulforhodamine B assay; settings: KM12, 48 h, read-out: Activity
[18] = tested on: SF-539; assay: Cytotoxicity against human SF539 cells assessed as cell growth at 0.1 uM after 48 hrs by sulforhodamine B assay; settings: SF-539, 48 h, read-out: Activity
[19] = tested on: BT-549; assay: Cytotoxicity against human BT549 cells assessed as cell growth at 10 uM after 48 hrs by sulforhodamine B assay; settings: BT-549, 48 h, read-out: Activity; procedure, shortened: as §1
[20] = tested on: HCT-116; assay: Cytotoxicity against human HCT116 cells assessed as cell growth at 100 uM after 48 hrs by sulforhodamine B assay; settings: HCT-116, 48 h, read-out: Activity; procedure, shortened: as §3
[21] = tested on: HCT-116; assay: Cytotoxicity against human HCT116 cells assessed as cell growth at 0.01 uM after 48 hrs by sulforhodamine B assay; settings: HCT-116, 48 h, read-out: Activity; procedure, shortened: as §3
[22] = tested on: SW-620; assay: Cytotoxicity against human SW620 cells assessed as cell growth at 10 '-5 M after 48 hrs by sulforhodamine B assay; settings: SW-620, 48 h, read-out: Activity
[23] = tested on: NCI/ADR-RES; assay: Cytotoxicity against human NCI/ADR-RES cells assessed as cell growth at 0.01 uM after 48 hrs by sulforhodamine B assay; settings: read-out: Activity
[24] = tested on: HCC 2998; assay: Cytotoxicity against human HCC2998 cells assessed as cell growth at 100 uM after 48 hrs by sulforhodamine B assay; settings: HCC 2998, 48 h, read-out: Activity; procedure, shortened: as §3
[25] = tested on: A549; assay: Cytotoxicity against human A549 cells assessed as cell growth at 10 '-5 M after 48 hrs by sulforhodamine B assay; settings: A549, 48 h, read-out: Activity; procedure, shortened: as §2
[26] = tested on: NCI-H322M; assay: Cytotoxicity against human NCI-H322M cells assessed as cell growth at 0.1 uM after 48 hrs by sulforhodamine B assay; settings: read-out: Activity
[27] = tested on: DU-145; assay: Cytotoxicity against human DU145 cells assessed as cell growth at 0.01 uM after 48 hrs by sulforhodamine B assay; settings: DU-145, 48 h, read-out: Activity; procedure, shortened: as §1

Compound | growth at 0.1 µM [1] [%] | growth at 100 µM [2] [%] | growth at 0.1 µM [3] [%] | growth at 0.1 µM [4] [%] | growth at 10 µM [5] [%] | GI50 [6] [µM] | TGI [6] [µM] | CC50 [6] [µM] | growth at 10 µM [7] [%] | GI50 [8] [µM] | TGI [8] [µM] | CC50 [8] [µM] | growth at 1 µM [9] [%] | growth at 10 µM [10] [%] | growth at 0.1 µM [11] [%] | growth at 0.01 µM [12] [%] | growth at 10 µM [13] [%] | growth at 10 µM [14] [%] | growth at 10 µM [15] [%] | growth at 10 µM [16] [%] | other results
Cc1ccc2nc(Nc3c(C)cccc3C)sc2c1 | 105 | 60 | 89 | 96 | 57 | 76.6 | > 100 | > 100 | 52.2 | > 100 | > 100 | > 100 | 64 | 69.7 | 92 | 85 | 49 | 18.7 | 4.04 | 22.1 | growth at 0.01 µM [17]: 101%; growth at 0.1 µM [18]: 97%; growth at 10 µM [19]: 46%; growth at 100 µM [20]: 49%; growth at 0.01 µM [21]: 102%; growth at 10 µM [22]: 21.6%; growth at 0.01 µM [23]: 98%; growth at 100 µM [24]: 62%; growth at 10 µM [25]: 32.6%; growth at 0.1 µM [26]: 105%; growth at 0.01 µM [27]: 104%
Clc1cccc(Cl)c1Nc1nc2cccc(Cl)c2s1 | 98 | -76 | 83 | 102 | -81 | 1.15 | 2.38 | 4.92 | -18.9 | 0.829 | 5.05 | > 100 | 49 | -40.8 | 87 | 92 | -91 | -61.4 | -37.3 | -10.6 | growth at 0.01 µM [17]: 99%; growth at 0.1 µM [18]: 100%; growth at 10 µM [19]: -86%; growth at 100 µM [20]: -73%; growth at 0.01 µM [21]: 104%; growth at 10 µM [22]: -84.9%; growth at 0.01 µM [23]: 99%; growth at 100 µM [24]: -64%; growth at 10 µM [25]: 0.55%; growth at 0.1 µM [26]: 102%; growth at 0.01 µM [27]: 106%
